Laboratory results reported in ChEMBL document CHEMBL1811814, “Synthesis and evaluation of indole, pyrazole, chromone and pyrimidine based conjugates for tumor growth inhibitory activities--development of highly efficacious cytotoxic agents” (Eur J Med Chem, 2010).

What was measured:
Format in all cases: functional
[1] = system: PC-3; assay: Growth inhibition of human PC3 cells assessed tumor cell growth at 10^-5 M; set-up: scale not given: the % may be the effect or the level left
Method in brief: (§1)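 NCI 60-human-tumor-cell-line panel screen. Each compound was tested at a single concentration of 10^-5 M, and percent growth of tumor cells was recorded for each cell line. Growth inhibition was expressed from these percent-growth values.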

[2] = system: SF-539; assay: Growth inhibition of human SF539 cells assessed tumor cell growth at 10^-5 M; set-up: scale not given: the % may be the effect or the level left; method in brief: as §1
[3] = system: OVCAR-3; assay: Growth inhibition of human OVCAR3 cells
[4] = system: CCRF-CEM; assay: Growth inhibition of human CCRF-CEM cells assessed tumor cell growth at 10^-5 M; set-up: scale not given: the % may be the effect or the level left; method in brief: as §1
[5] = system: 786-0; assay: Growth inhibition of human 786-0 cells
[6] = system: DU-145; assay: Growth inhibition of human DU145 cells
[7] = system: SK-MEL-2; assay: Growth inhibition of human SK-MEL-2 cells
[8] = system: OVCAR-4; assay: Growth inhibition of human OVCAR4 cells
[9] = system: SNB-19; assay: Growth inhibition of human SNB19 cells assessed tumor cell growth at 10^-5 M; set-up: scale not given: the % may be the effect or the level left
Method in brief: (§2)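 Single-dose screen at 10^-5 M across the 60 human tumor cell line panel, run to NCI standards. The value is the percent growth of each cell line in the presence of compound. Compounds active at this dose moved on to five-concentration testing (10^-4 to 10^-8 M).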

[10] = system: HT-29; assay: Growth inhibition of human HT-29 cells assessed tumor cell growth at 10^-5 M; set-up: scale not given: the % may be the effect or the level left; method in brief: as §1
[11] = system: MDA-MB-468; assay: Growth inhibition of human MDA-MB-468 cells
[12] = system: UACC-62; assay: Growth inhibition of human UACC62 cells
[13] = system: COLO 205; assay: Growth inhibition of human COLO205 cells assessed tumor cell growth at 10^-5 M; set-up: scale not given: the % may be the effect or the level left; method in brief: as §1
[14] = system: HCC 2998; assay: Growth inhibition of human HCC2998 cells
[15] = system: SK-OV-3; assay: Growth inhibition of human SKOV3 cells
[16] = system: TK-10; assay: Growth inhibition of human TK10 cells
[17] = system: NCI-H226; assay: Growth inhibition of human NCI-H226 cells assessed tumor cell growth at 10^-5 M; set-up: scale not given: the % may be the effect or the level left; method in brief: as §1
[18] = system: HCT-116; assay: Growth inhibition of human HCT116 cells
[19] = system: OVCAR-8; assay: Growth inhibition of human OVCAR8 cells assessed tumor cell growth at 10^-5 M; set-up: scale not given: the % may be the effect or the level left; method in brief: as §1
[20] = system: HOP-92; assay: Growth inhibition of human HOP92 cells assessed tumor cell growth at 10^-5 M; set-up: scale not given: the % may be the effect or the level left; method in brief: as §1
[21] = system: SR; assay: Growth inhibition of human SR cells assessed tumor cell growth at 10^-5 M; set-up: scale not given: the % may be the effect or the level left; method in brief: as §2
[22] = system: KM12; assay: Growth inhibition of human KM12 cells
[23] = system: T47D; assay: Growth inhibition of human T47D cells assessed tumor cell growth at 10^-5 M; set-up: scale not given: the % may be the effect or the level left; method in brief: as §2
[24] = system: OVCAR-5; assay: Growth inhibition of human OVCAR5 cells assessed tumor cell growth at 10^-5 M; set-up: scale not given: the % may be the effect or the level left; method in brief: as §1
[25] = system: SK-MEL-5; assay: Growth inhibition of human SK-MEL-5 cells
[26] = system: UACC-62; assay: Growth inhibition of human UACC62 cells assessed tumor cell growth at 10^-5 M; set-up: scale not given: the % may be the effect or the level left; method in brief: as §2
[27] = system: HL-60(TB); assay: Growth inhibition of human HL-60(TB) cells
[28] = system: HT-29; assay: Growth inhibition of human HT-29 cells
[29] = system: OVCAR-4; assay: Growth inhibition of human OVCAR4 cells assessed tumor cell growth at 10^-5 M; set-up: scale not given: the % may be the effect or the level left; method in brief: as §1
[30] = system: NCI/ADR-RES; assay: Growth inhibition of human NCI/ADR-RES cells
[31] = system: HL-60(TB); assay: Growth inhibition of human HL-60(TB) cells assessed tumor cell growth at 10^-5 M; set-up: scale not given: the % may be the effect or the level left
Method in brief: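 HL-60(TB), part of the 60-line panel, tested at a single concentration of 10^-5 M. The read-out is percent tumor cell growth relative to untreated growth.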

[32] = system: OVCAR-5; assay: Growth inhibition of human OVCAR5 cells
[33] = system: SF-268; assay: Growth inhibition of human SF268 cells assessed tumor cell growth at 10^-5 M; set-up: scale not given: the % may be the effect or the level left; method in brief: as §1
[34] = system: NCI-H322M; assay: Growth inhibition of human NCI-H322M cells
[35] = system: CAKI-1; assay: Growth inhibition of human Caki1 cells assessed tumor cell growth at 10^-5 M; set-up: scale not given: the % may be the effect or the level left; method in brief: as §1
[36] = system: MDA-MB-231; assay: Growth inhibition of human MDA-MB-231 cells assessed tumor cell growth at 10^-5 M; set-up: scale not given: the % may be the effect or the level left; method in brief: as §1
[37] = system: A549; assay: Growth inhibition of human A549 cells
[38] = system: SK-OV-3; assay: Growth inhibition of human SKOV3 cells assessed tumor cell growth at 10^-5 M; set-up: scale not given: the % may be the effect or the level left; method in brief: as §1
[39] = system: HCT-15; assay: Growth inhibition of human HCT15 cells
[40] = system: UO-31; assay: Growth inhibition of human UO31 cells
[41] = system: KM12; assay: Growth inhibition of human KM12 cells assessed tumor cell growth at 10^-5 M; set-up: scale not given: the % may be the effect or the level left; method in brief: as §1
[42] = system: NCI-H23; assay: Growth inhibition of human NCI-H23 cells assessed tumor cell growth at 10^-5 M; set-up: scale not given: the % may be the effect or the level left; method in brief: as §1
[43] = system: MDA-MB-435; assay: Growth inhibition of human MDA-MB-435 cells
[44] = system: SW-620; assay: Growth inhibition of human SW620 cells
[45] = system: SF-295; assay: Growth inhibition of human SF295 cells assessed tumor cell growth at 10^-5 M; set-up: scale not given: the % may be the effect or the level left; method in brief: as §1
[46] = system: HOP-92; assay: Growth inhibition of human HOP92 cells
[47] = system: NCI/ADR-RES; assay: Growth inhibition of human NCI/ADR-RES cells assessed tumor cell growth at 10^-5 M; set-up: scale not given: the % may be the effect or the level left; method in brief: as §1
[48] = system: SF-295; assay: Growth inhibition of human SF295 cells
[49] = system: MDA-MB-468; assay: Growth inhibition of human MDA-MB-468 cells assessed tumor cell growth at 10^-5 M; set-up: scale not given: the % may be the effect or the level left; method in brief: as §1
[50] = system: CAKI-1; assay: Growth inhibition of human Caki1 cells
[51] = system: SNB-75; assay: Growth inhibition of human SNB75 cells
[52] = read-out: LC50 (the source's name)

O=C1/C(=C\c2coc3ccccc3c2=O)c2ccccc2N1c1c(Cl)cccc1Cl
Activity [1]: 31.81%
Activity [2]: 49.4%
GI50 [3]: 2600 nM
CC50 [3, 52]: > 100 µM
Activity [4]: 21.08%
GI50 [5]: 3000 nM
CC50 [5, 52]: > 100 µM
GI50 [6]: 4.6 µM
CC50 [6, 52]: > 100 µM
GI50 [7]: 2700 nM
CC50 [7, 52]: 61.6 µM
GI50 [8]: 3.6 µM
CC50 [8, 52]: > 100 µM
Activity [9]: 62.58%
Activity [10]: 47.62%
GI50 [11]: 2400 nM
CC50 [11, 52]: > 100 µM
GI50 [12]: 2100 nM
CC50 [12, 52]: > 100 µM
Activity [13]: 55.33%
GI50 [14]: 4.2 µM
CC50 [14, 52]: > 100 µM
GI50 [15]: 35.4 µM
CC50 [15, 52]: > 100 µM
GI50 [16]: 3.3 µM
CC50 [16, 52]: > 100 µM
Activity [17]: 90.68%
GI50 [18]: 1900 nM
CC50 [18, 52]: > 100 µM
Activity [19]: 31.58%
Activity [20]: 32.08%
Activity [21]: 19.47%
GI50 [22]: 3000 nM
CC50 [22, 52]: > 100 µM
Activity [23]: 30.04%
Activity [24]: 101.76%
GI50 [25]: 2400 nM
CC50 [25, 52]: > 100 µM
Activity [26]: 36.62%
GI50 [27]: 2000 nM
CC50 [27, 52]: > 100 µM
GI50 [28]: 3000 nM
CC50 [28, 52]: > 100 µM
Activity [29]: 49.54%
GI50 [30]: 3.3 µM
CC50 [30, 52]: > 100 µM
Activity [31]: 33.76%
GI50 [32]: 20.8 µM
CC50 [32, 52]: > 100 µM
Activity [33]: 31.99%
GI50 [34]: 5.8 µM
CC50 [34, 52]: > 100 µM
Activity [35]: -7.88%
Activity [36]: 60.45%
GI50 [37]: 4.2 µM
CC50 [37, 52]: > 100 µM
Activity [38]: 74.8%
GI50 [39]: 600 nM
CC50 [39, 52]: > 100 µM
GI50 [40]: 1800 nM
CC50 [40, 52]: > 100 µM
Activity [41]: 27.09%
Activity [42]: 55.41%
GI50 [43]: 2600 nM
CC50 [43, 52]: > 100 µM
GI50 [44]: 5.2 µM
CC50 [44, 52]: > 100 µM
Activity [45]: -12.01%
GI50 [46]: 4.7 µM
CC50 [46, 52]: > 100 µM
Activity [47]: 36.14%
GI50 [48]: 4.2 µM
CC50 [48, 52]: > 100 µM
Activity [49]: 44.85%
GI50 [50]: 2400 nM
CC50 [50, 52]: > 100 µM
GI50 [51]: 1900 nM
CC50 [51, 52]: > 100 µM
